# Measles CPE – compounds protecting cells from measles virus cytopathic effect, primary screen, measles RdRp inhibitor project, single point, MLSMR library, absorbance; Measles virus-infected cells, CPE protection; protection (pct of control), % at 4 µM; AID 841, 2007; 140,000 compounds, 1.5% hits; in the data active = protection mostly above about 24%, no sharp cut-off; inactive = mostly below about 26%
# Yeast growth inh – growth inhibitors of yeast BB579 in restrictive medium, primary screen, yeast lifespan-shortening project, S. cerevisiae | inhibition, % at 10 µM | 140,000 compounds, 0.51% hits | AID 804, 2007 | OD615, 48 h;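 active = inhibition above a set limit, 3 SD over the mean compound inhibition, cut at about 44% in these data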
#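 System: DeaD yeast strain BB579; buffer or medium: CSMM-D dextrose restrictive medium; technique: OD at 615 nm; schedule: 4 h cell preincubation, 48 h compound exposure, 30 °C humidified; doses: single 10 µM dose; controls: amphotericin B 10 µg/mL, positive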
# RAM network inh – inhibitors of the yeast RAM network, primary screen, dse1pr::URA3 reporter, 5-FOA selection; S. cerevisiae dse1pr::URA3 reporter, 5-FOA growth OD615, 2 d; analog-sensitive cbk1-as2 kinase mutant strain; inhibition, % at 50 µM; 190,000 compounds, 1.8% hits; AID 868, 2007;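 active = inhibition above a set limit, 3 SD over mean compound inhibition, cut at about 8.4% in these data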;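 also: 0% = DMSO-only wells with no growth and 100% = 10 µM 1-NA-PP1 full growth; inhibition rescues growth on 5-FOA so higher OD means more RAM inhibition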
# Yeast life ext – compounds extending yeast replicative lifespan, primary screen, S. cerevisiae, OD615. 130,000 compounds, 0.68% hits. inhibition of the nicotinamide effect, % at 10 µM. S. cerevisiae growth with nicotinamide; deaD strain in restrictive glucose medium;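 active = inhibition above a set limit, placed 3 SD over the median of all compounds, cut at about 26% in these data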;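 also: 0% = nicotinamide-treated wells and 100% = cells grown without nicotinamide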
#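 Test system – modified budding yeast, DeaD strain · Compound – single dose 10 µM compound, 0.25% DMSO · Times – culture preincubation 4 h, compound exposure 48 h, both 30 °C · Detection – optical density (absorbance) at 615 nm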
# * marks the source's active call; other numbers are inactive results; nt = no result shown. Shown are actives, neighbours in structure and some others; about 3.6% of the full set was active somewhere.
SMILES,Measles CPE,Yeast growth inh,RAM network inh,Yeast life ext
O=C(c1ccco1)C12CN3CN(CN(C3)C1)C2,11,-19,1,-7
CC(NC(=O)Oc1ccccc1)C(c1cccs1)N1CCOCC1 (stereo unspecified),17,-24,0,nt
COc1ccc(C2C(C#N)=C(N)Oc3c2c(=O)oc2ccccc32)cc1Cn1cc([N+](=O)[O-])cn1 (stereo unspecified),24*,-25,2,-17
CN1C2CCC1/C(=C/c1ccccn1)C(=O)/C2=C\c1ccccn1,0,-31,2,37*
Cc1ccc(C(=O)NC(O)C(Cl)(Cl)Cl)cc1 (stereo unspecified),8,5,1,4
CP(=O)(O)CCCN,5,-14,0,-2
CC(C)CCNC(=O)c1cc(C(=O)c2cc(F)ccc2O)cn(CCC(C)C)c1=O,nt,nt,7,nt
CC(C)CCNC(=O)c1cc(C(=O)c2cc(Br)ccc2O)cn(CCC(C)C)c1=O,nt,nt,9.2*,nt
O=C(O)C1C2CCC(O2)C1C(=O)NC1CCCCC1 (stereo unspecified),24,10,1,4
O=c1c2ccccc2nc(CSc2ncnc3nc[nH]c23)n1-c1ccccc1Cl,9,-2,10*,nt
N#CC1(c2ccccc2)CCN(C2CC(=O)N(c3ccc4c(c3)OCO4)C2=O)CC1 (stereo unspecified),nt,nt,2,nt
Fc1ccc(C(OCCN2CCCC2)c2ccc(Br)cc2)cc1 (stereo unspecified),54*,16,0,7
OC(c1ccc(F)cc1)C(c1ccccc1)N1CCOCC1 (stereo unspecified),39*,-33,2,-2
O=c1[nH]c(=O)n(CCC2=CCCCC2)c(O)c1C=NCCN1CCNCC1,35*,-46,2,-2
Cc1cccc(NP(=O)(Oc2ccccc2F)Oc2ccccc2F)c1C,2,4,8.7*,13
CCCn1c(C)cc(C=O)c1C,nt,nt,0,nt
COc1ccc(C(=O)C(C)(C)NO)cc1,8,52*,-1,9
CC1CN=C(NCc2ccc(F)cc2)S1 (stereo unspecified),nt,nt,0,nt
C=CCN(c1ccc(C(=O)N(CC)CC)cc1)S(C)(=O)=O,17,-12,2,nt
N#CSCC(=O)N1c2ccccc2CCc2ccccc21,8,-51,1,43*
CC(C)n1c(=O)c(C=Nc2ccc(S(N)(=O)=O)cc2)c(O)n(Cc2ccco2)c1=O,4,-14,2,-6
CC(C)N1CC=C(c2c[nH]c3ccccc23)CC1,36*,-24,1,2
CC1CCCC(C)N1/N=C/c1c[nH]c2ccc(Br)cc12 (stereo unspecified),7,-30,0,-3
CCCN(CC#CCOc1ccc(OC)cc1)CCC,37*,-7,3,-9
O=c1[nH]c2ccccc2o1,45*,-3,-1,-1
SMILES,Measles CPE,Yeast growth inh,RAM network inh,Yeast life ext
CCOc1ccc(/C=C2/C(=O)NC(=O)N(CCc3ccc(F)cc3)C2=O)cc1,4,-13,3,49*
N#CC1=C(N)Oc2c(c(=O)oc3ccccc23)C1c1ccc([N+](=O)[O-])o1 (stereo unspecified),nt,nt,5,nt
O=C1NC(=O)N(Cc2ccco2)C(=O)/C1=C/c1cccn1CCOc1ccccc1Cl,17,-19,8.7*,5
CCCCn1c(=O)c(C=Nc2ccc(Cl)cc2)c(O)n(Cc2ccco2)c1=O,6,-58,8.5*,1
O=C(O)CCCc1ccc(N(CCCl)CCCl)cc1,12,-23,9.8*,27*
CCN(CC)C(=O)c1ccc(N2C(=O)C3CC=C(Cl)CC3C2=O)cc1 (stereo unspecified),3,-2,0,26*
COc1cc(/C=C2\C(=O)NC(=O)N(CCc3ccc(F)cc3)C2=O)ccc1O,11,2,-1,12
O=C1NC(=O)N(CCC2=CCCCC2)C(=O)/C1=C/c1ccc(O)cc1,26,-40,-1,41*
Cc1cccc(N/N=C(\C(N)=O)C2=NC(C)(C)Cc3ccccc32)c1,31,-36,0,-6
O=C(NC(=O)N1CCC2(CC1)OCCO2)c1ccc(Cl)cc1,nt,nt,2,nt
Clc1ccc(OCC#CCN2CCCC2)cc1,nt,nt,2,nt
Cc1cc(C=C2C(=O)NC(=S)NC2=O)c(C)n1-c1ccc2c(c1)OCO2,12,-39,8,39*

# Compound activity as filed in PubChem BioAssay.
